Assays:
Format in all cases: tissue-based
[1] = target: Substance-P receptor (Cavia porcellus) (UniProt P30547); assay: In vitro inhibition of substance P (6-11) hexapeptide induced contractions of the guinea pig ileum at 10 uM.
Outline: (§1)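 Agonist (SP or SP(6-11)-hexapeptide) dose-response curves on a 3-min cycle with 1-min contact, then washout. Dose ratio = agonist EC50 with antagonist / EC50 alone. At least two preparations per compound; ratios below 2 taken as insignificant.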

[2] = target: Substance-P receptor (Cavia porcellus) (UniProt P30547); assay: In vitro inhibition of substance P induced contractions of the guinea pig ileum at 5 uM.; outline: as §1
[3] = target: Substance-P receptor (Cavia porcellus) (UniProt P30547); assay: In vitro inhibition of substance P induced contractions of the guinea pig ileum at 10 uM.; outline: as §1
[4] = target: Substance-P receptor (Cavia porcellus) (UniProt P30547); assay: In vitro inhibition of substance P (6-11) hexapeptide induced contractions of the guinea pig ileum at 5 uM.; outline: as §1

Chain of Substance-P receptor (Cavia porcellus) (P30547 whole entry): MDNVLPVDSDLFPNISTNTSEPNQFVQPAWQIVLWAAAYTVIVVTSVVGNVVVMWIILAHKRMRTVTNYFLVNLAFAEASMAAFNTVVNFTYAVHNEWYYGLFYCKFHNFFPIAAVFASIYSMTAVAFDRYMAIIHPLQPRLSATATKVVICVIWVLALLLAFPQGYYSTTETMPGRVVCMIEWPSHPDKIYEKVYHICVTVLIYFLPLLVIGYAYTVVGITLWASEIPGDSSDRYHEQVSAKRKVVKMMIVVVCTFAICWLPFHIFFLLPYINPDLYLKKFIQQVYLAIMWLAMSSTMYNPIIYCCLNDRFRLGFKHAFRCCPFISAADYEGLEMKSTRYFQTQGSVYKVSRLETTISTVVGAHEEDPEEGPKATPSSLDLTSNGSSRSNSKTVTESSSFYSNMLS

Activity [1]	Activity [2]	Activity [3]	Activity [4]	SMILES
37 dose ratio	15 dose ratio	17.2 dose ratio	34 dose ratio	COC(=O)[C@@H](CCSC)NC(=O)[C@@H](CC(C)C)NC(=O)CNC(=O)[C@@H](Cc1c[nH]c2ccccc12)NC(=O)[C@@H](Cc1c[nH]c2ccccc12)NC(=O)[C@H](CCC(N)=O)NC(=O)[C@H](CCC(N)=O)NC(=O)[C@@H]1CCCN1C(=O)[C@H](CCCCNC(=O)OCc1ccccc1)NC(=O)[C@@H]1CCCN1C(=O)[C@H](CCCN=C(N)N)NC(=O)OCc1ccccc1
225 dose ratio	5.8 dose ratio	18.2 dose ratio	69 dose ratio	COC(=O)[C@@H](CCSC)NC(=O)[C@H](CC(C)C)SCCNC(=O)[C@H](Cc1ccccc1)NC(=O)[C@@H](Cc1ccccc1)NC(=O)[C@H](CCCN=C(N)N)NC(=O)[C@H](CC(N)=O)NC(=O)OCc1ccccc1
19 dose ratio	< 2 dose ratio	< 2 dose ratio	3.1 dose ratio	COC(=O)C(CCSC)NC(=O)[C@@H](CC(C)C)SCCNC(=O)[C@@H](Cc1ccccc1)NC(=O)[C@H](Cc1ccccc1)NC(=O)[C@H](CCC(N)=O)NC(=O)[C@H](CCC(N)=O)NC(=O)[C@H]1CCCN1C(=O)[C@H](CCCCN)NC(=O)[C@H]1CCCN1C(=O)[C@@H](N)CCCN=C(N)N (stereo in doubt)
3.4 dose ratio	2.7 dose ratio	3.6 dose ratio	2.5 dose ratio	COC(=O)C(CCSC)NC(=O)[C@H](CC(C)C)SCCNC(=O)[C@@H](Cc1ccccc1)NC(=O)[C@@H](Cc1ccccc1)NC(=O)[C@H](CCC(N)=O)NC(=O)[C@H](CCC(N)=O)NC(=O)[C@H]1CCCN1C(=O)[C@H](CCCCN)NC(=O)[C@H]1CCCN1C(=O)[C@@H](N)CCCN=C(N)N (stereo in doubt)
< 2 dose ratio	< 2 dose ratio	< 2 dose ratio	< 2 dose ratio	COC(=O)[C@@H](CCSC)NC(=O)[C@H](CC(C)C)N(C)C(=O)CN(C)C(=O)[C@H](Cc1ccccc1)NC(=O)[C@@H](Cc1ccccc1)NC(=O)[C@H](CCC(N)=O)NC(=O)[C@H](CCC(N)=O)NC(=O)C1CCCN1C(=O)OC(C)(C)C (stereo in doubt)
2.5 dose ratio	< 2 dose ratio	< 2 dose ratio	< 2 dose ratio	COC(=O)[C@@H](CCSC)NC(=O)[C@H](CC(C)C)N(C)C(=O)CN(C)C(=O)[C@H](Cc1ccccc1)NC(=O)[C@@H](Cc1ccccc1)NC(=O)[C@H](CCC(N)=O)NC(=O)[C@H](CCC(N)=O)NC(=O)C1CCCN1C(=O)[C@H](CCCCN)NC(=O)C1CCCN1C(=O)[C@@H](N)CCCN=C(N)N (stereo in doubt)
68 dose ratio	18.5 dose ratio	20 dose ratio	54.5 dose ratio	COC(=O)[C@@H](CCSC)NC(=O)[C@H](CC(C)C)SCCNC(=O)[C@H](Cc1ccccc1)NC(=O)[C@@H](Cc1ccccc1)NC(=O)[C@H](CCCN=C(N)N)NC(=O)[C@H](CC(N)=O)NC(=O)C1CCCN1C(=O)[C@H](CCCCNC(=O)OCc1ccccc1)NC(=O)C1CCCN1C(=O)[C@H](CCCN=C(N)N)NC(=O)OCc1ccccc1 (stereo in doubt)
4 dose ratio	2.2 dose ratio	6 dose ratio	2.2 dose ratio	COC(=O)[C@H](CCSC)NC(=O)[C@H](CC(C)C)NC(=O)[C@@H](Cc1c[nH]c2ccccc12)NC(=O)[C@H](Cc1ccccc1)NC(=O)[C@@H](Cc1ccccc1)NC(=O)[C@H](CCCN=C(N)N)NC(=O)[C@H](CC(N)=O)NC(=O)C1CCCN1C(=O)[C@H](CCCCN)NC(=O)C1CCCN1C(=O)[C@@H](N)CCCN=C(N)N (stereo in doubt)
< 2 dose ratio	< 2 dose ratio	< 2 dose ratio	< 2 dose ratio	CSCC[C@H](NC(=O)[C@H](CC(C)C)NC(=O)[C@@H](Cc1c[nH]c2ccccc12)NC(=O)[C@H](Cc1ccccc1)NC(=O)[C@@H](Cc1ccccc1)NC(=O)[C@H](CCCN=C(N)N)NC(=O)[C@H](CC(N)=O)NC(=O)C1CCCN1C(=O)[C@H](CCCCN)NC(=O)C1CCCN1C(=O)[C@@H](N)CCCN=C(N)N)C(=O)O (stereo in doubt)
